Compound activity (PubChem BioAssay)
An excerpt weighted towards active compounds, which were near 2.4% of everything screened.
CSN inh: blocks human CSN-mediated cullin deneddylation | Q92905 | Purified CSN, SCF-Nedd8-OG deneddylation, fluorescence polarization | inhibition, % at 12.5 µM | hit rate 0.38% among 360,000;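 active = pattern-corrected inhibition above about 35%, with an unprinted fluorescence ratio check between 0.5 and 1.5, limit read from the data, passing the limit was not always enough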;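 note: 0% = enzyme with substrate and 100% = substrate without enzyme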
Target sequence (Q92905 whole entry, looked up, one chain of several): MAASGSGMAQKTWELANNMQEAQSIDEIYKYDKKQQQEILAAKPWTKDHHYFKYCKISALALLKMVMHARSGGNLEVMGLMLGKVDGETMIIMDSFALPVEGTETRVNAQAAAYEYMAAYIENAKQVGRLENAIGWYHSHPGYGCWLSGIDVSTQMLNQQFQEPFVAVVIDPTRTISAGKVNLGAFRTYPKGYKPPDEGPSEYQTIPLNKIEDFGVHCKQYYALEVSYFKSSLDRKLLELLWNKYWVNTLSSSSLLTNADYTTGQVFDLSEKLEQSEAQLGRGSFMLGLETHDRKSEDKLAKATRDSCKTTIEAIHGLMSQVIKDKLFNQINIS
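Assay system: purified human Csn5 enzyme expressed in HEK293T cells; measure: % inhibition; also added: SCFSkp2-Nedd8OG substrate at 10 nM final; technique: fluorescence polarization; times: reaction 90 min, room temperature; medium: Tris buffer pH 7.5, NaCl, DTT, Tween-20, trehalose, ovalbumin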
PREPL inh: inhibits the human prolyl oligopeptidase-like enzyme; Q4J6C6; recombinant PREPL, fluorescence polarization activity-based probe; hit rate 0.68% among 320,000; AID 2751; inhibition, % at 5.96 µM; in the data active = inhibition above about 43%;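 note: 0% = enzyme with DMSO and 100% = wells lacking enzyme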
Neddyl block: blocks human cullin neddylation; hit rate 0.58% among 360,000; P61081+Q13564; AID 651699; inhibition, % at 25 µM; TR-FRET cullin neddylation, biochemical; in the data active = inhibition above about 36%
TbMetRS inhib: blocks T. brucei methionyl-tRNA synthetase activity; hit rate 0.4% among 360,000; purified T. brucei MetRS, ATP depletion, Kinase-Glo luminescence; inhibition, % at 11.9 µM;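 active = inhibition above a per-plate cutoff of the control wells' mean inhibition plus 3 SD, cut at about 5.5% in these data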;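 note: 0% = DMSO wells median and 100% = median of wells with control inhibitor compound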
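Test system – parasite MetRS enzyme · Reagent – substrates ATP, L-methionine and bulk Escherichia coli tRNA · Doses – 11.9 µM compound single dose, 0.9% DMSO · Times – 15 min enzyme-compound preincubation, 2 h reaction, 10 min detection, 25 °C · Signal – Kinase-Glo luminescence, ATP depletion format · Controls – DMSO-only wells as low control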
HNF4A DNA FP: change in binding of human HNF4 alpha to DNA | HNF4a-FITC DNA binding, fluorescence polarization, 1 h | activity change, % at 10 µM | P41235 | AID 1224865 | hit rate 0.3% among 360,000; in the data active = activity change above about 30%, passing the limit was not always enough
Rpn11 inh: blocks the human proteasome subunit Rpn11; human 26S proteasome, Ub4-pepOG fluorescence polarization; 20S core pre-blocked with epoxomicin; inhibition, % at 20 µM; hit rate 0.59% among 360,000; AID 588493;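 active = inhibition at 20 µM, scaled to each plate's controls, above about 33%, limit read from the data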
Target sequence (O00487 whole entry, looked up): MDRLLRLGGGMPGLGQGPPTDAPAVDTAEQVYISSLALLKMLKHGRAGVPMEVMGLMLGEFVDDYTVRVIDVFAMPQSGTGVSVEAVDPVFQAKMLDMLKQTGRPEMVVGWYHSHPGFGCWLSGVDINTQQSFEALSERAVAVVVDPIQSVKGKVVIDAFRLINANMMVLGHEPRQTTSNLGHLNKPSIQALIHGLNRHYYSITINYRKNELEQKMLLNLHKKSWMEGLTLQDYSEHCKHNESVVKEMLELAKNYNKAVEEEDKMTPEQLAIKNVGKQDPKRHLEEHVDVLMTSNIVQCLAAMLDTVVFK
The depositor's hits bear a star; x = not tested or not shown.

SMILES | CSN inh | PREPL inh | Neddyl block | TbMetRS inhib | HNF4A DNA FP | Rpn11 inh
Cc1ccc(NC(=O)c2ccc(NCCc3ccccc3)c([N+](=O)[O-])c2)cc1F | 118 | 16 | -51 | 0 | 54* | x
CSc1nnc(C)c(/C=C/NOCc2ccc(Cl)cc2)n1 | -20 | 8 | -10 | 0 | 0 | 6
O=C(N/N=C/c1cccnc1)c1cc2c(ccc3ccccc32)o1 | 55* | -2 | x | 0 | 1 | 12
O=C(N/N=C/c1cccc(F)c1)c1cc(-c2ccco2)nc2ccccc12 | 57 | 0 | 40* | -1 | -41 | 26
COc1cccc(Nc2ncnc3onc(-c4ccccc4OC)c23)c1 | 1 | -3 | 20 | 0 | 1 | -6
COc1ccc(C(=O)Nc2cc(C(C)=O)c(/C=C/N(C)C)oc2=O)cc1 | 52* | 25 | -121 | -1 | 117* | x
COc1ccc(Cc2nc3ccccc3n2CC(=O)N/N=C/c2ccc(C)cc2O)cc1OC | 60* | -5 | 23 | 0 | 39* | 21
O=C(C1CCN(c2ccc(N3CCOCC3)nn2)CC1)N1CCN(c2ccc(F)cc2)CC1 | 2 | 65* | x | 0 | 1 | -2
O=C(NCC(F)(F)F)c1ccc(S(=O)(=O)Nc2ccccc2N2CCCC2)cc1 | 73* | -7 | 4 | 0 | 27 | 91*
CNS(=O)(=O)c1cccc(C(=O)OCC(=O)c2ccc3[nH]c(=O)[nH]c3c2)c1 | 54* | 13 | 2 | 0 | 5 | -1
Cc1ccc(S(=O)(=O)N2C[C@H]3[C@H]4C(=O)N(c5ccccc5)C(=O)[C@H]4CC(=O)[C@H]3[C@@H]2c2ccccc2F)cc1 | 111* | x | 3 | 0 | -4 | 6
COc1cccc(-c2nc3nc(C)cc(C)n3c2Nc2c(C)cccc2C)c1 | 32 | x | 31 | -1 | 53* | x
COc1ccc(-n2nc(C(=O)NCC(=O)NC(C)C)c3ccccc3c2=O)cc1Cl | -4 | -1 | -2 | -1 | 4 | 12
C#CCOCCOCCOCCNc1nc(N2CCN(C(=O)CCCCCCCCCCNC(=O)[C@H](CO)n3cc(CCCCCN)nn3)CC2)nc(N2CCN(C(=O)CCCCCCCCCCNC(=O)[C@H](CCCN=C(N)N)n3cc(C[C@@H](C)CC)nn3)CC2)n1 | x | 64* | x | x | x | x
CCCCN1/C(=C/c2ccc3ccccc3[n+]2CC)Sc2ccccc21 | 22 | x | -163 | 0 | 35 | 21
COc1ccc2cc1Oc1ccc(cc1)C[C@H]1c3c(cc(OC)c4c3Oc3c(ccc5c3[C@H](C2)N(C)CC5)O4)CCN1C | 0 | 15 | -11 | 0 | 76* | 1
COc1ccc2nc(N3CCCCC3)c(/C=C3\SC(=S)NC3=O)cc2c1 | 17 | 1 | -25 | 0 | 16 | 71*
COc1ccc(Cn2c(N)c(C#N)c3nc4ccccc4nc32)cc1OC | 4 | 17 | 38* | 0 | 3 | 9
CCN(C(=O)COC(=O)c1cc2ccccc2cc1OC)c1c(N)n(Cc2ccccc2)c(=O)[nH]c1=O | 3 | x | 56* | 0 | 0 | 3
COc1ccc(CN2CCc3ccccc3C2)cc1Br | -2 | -5 | 2 | 0 | -1 | 8
COc1ccc(CNC(=O)Cc2c(C(=O)O)[nH]c3ccccc23)cc1 | -1 | 20 | 5 | 0 | -3 | 5
COc1ccccc1-c1ncn(Cc2cccc(-c3ccccc3)c2)c1-c1ccco1 | 11 | x | 7 | 0 | 8 | x
O=C(Nc1ccccc1)c1cc(C2CCCCN2C(=O)c2cccs2)on1 (centres undefined) | 1 | x | -3 | 0 | -5 | -6
CC(=O)c1cccc(NC(=O)CNC(=O)Cc2cccc3ccccc23)c1 | -2 | 6 | -1 | 0 | 0 | 3
CCCCN1C(=O)C(=O)NC[C@H]1Cc1cccc2ccccc12 | 51* | x | -1 | -1 | 3 | x
SMILES | CSN inh | PREPL inh | Neddyl block | TbMetRS inhib | HNF4A DNA FP | Rpn11 inh
O=C(NCc1ccccn1)C1CCC(=O)N(Cc2ccc(Cl)cc2)C1 (centres undefined) | -4 | 17 | -5 | 1 | -1 | -6
Cc1ccc(S(=O)(=O)Nc2cccc3ncccc23)cc1 | 3 | 2 | 11 | 0 | 0 | -4
CC[C@@H]1C(c2ccccc2)=NN(c2ccccc2)[C@H]1C(=O)N1CCOC1=O | 1 | x | 49* | 2 | 2 | 5
COc1ccc(/C(O)=C/c2nc3ccc(C(=O)NCCc4cccc(C)c4)cc3[nH]c2=O)cc1OC | 2 | -2 | 21 | 2 | 44* | x
COCCN(C(=O)COC(=O)/C=C/c1cccc(OC)c1)c1c(N)n(CC(C)C)c(=O)[nH]c1=O | 7 | x | 45* | 0 | -3 | 0
CC(C)c1ccccc1NS(=O)(=O)c1cccs1 | 5 | 5 | -5 | 0 | 1 | -1
O=C(c1cc2c(s1)CCCCC2)N1CCN(c2ncccn2)CC1 | -2 | 13 | -47 | -1 | 4 | 1
COc1cc2c(c(O)c1OC)C1Cc3ccc(OC)c(OC)c3CN1CC2 (centres undefined) | 4 | x | -6 | 1 | 0 | 3
O=C(Nc1ccc(F)cc1)Nc1ccc(Oc2ncnc3cc(Cl)ccc23)nc1 | 2 | 2 | -27 | 1 | 4 | 11
COc1ccccc1Cn1c(=S)[nH]c2cc(C(=O)N3CC(C)CC(C)C3)ccc2c1=O (centres undefined) | 2 | x | -29 | 0 | 2 | 2
COc1cc(/C=C/C(=O)/C=C(O)/C=C/c2ccc(O)c(OC)c2)ccc1O | 119 | 8 | -14 | 0 | 117* | x
O=C(c1cccnc1Cl)N1CCOCC1 | -7 | 7 | 1 | 0 | 1 | -9
CCN1C(=O)c2cccc3c(S(=O)(=O)Nc4ncccc4C)ccc1c23 | -1 | -2 | 51* | -1 | -1 | 6
Cn1c(Oc2cccnc2CN2CCCC2)nc2cc(-c3cccc(C(F)(F)F)c3)sc2c1=O | -2 | x | -43 | 0 | 2 | 7
O=C(Nc1nc2nc(-c3ccccc3)cc(=O)n2[nH]1)c1ccccc1 | -3 | 8 | 1 | 0 | 1 | 3
c1nc(NC2CCCCC2)c2[nH]cnc2n1 | 45* | 5 | -13 | 0 | -3 | 0
CCOc1cc(CNc2cccc3ccccc23)cc(Br)c1OCC(=O)NC(C)(C)C | -1 | 57* | 31 | 0 | -3 | -2
COc1ccc(NC(=O)C/C(C)=N/NC(=O)c2cnccn2)cc1 | 2 | 11 | -10 | 0 | 30* | 4
C#CCOCCOCCOCCNc1nc(N2CCN(C(=O)[C@H](CCCCN)n3cc(CN)nn3)CC2)nc(N2CCN(C(=O)[C@H](CCCCN)n3cc(CN)nn3)CC2)n1 | 39* | 9 | -7 | 0 | 59* | -7
COc1ccc(C)cc1Nc1nc(N)c2cc(OC)c(OC)cc2n1 | -1 | 39 | 35 | -1 | 4 | -7
CN(CC(=O)Nc1cc(Cl)ccc1C#N)C1CCS(=O)(=O)C1 (centres undefined) | -3 | 13 | -1 | 0 | -1 | 1
CC(C)Oc1ccc(/C=N/NC(=O)c2nnn(-c3nonc3N)c2CN(C)c2ccccc2)cc1 | 1 | 18 | 20 | 0 | 2 | 4
CC(C)n1ncc2c(C(=O)NCCc3ccc(F)cc3)cc(C3CC3)nc21 | -4 | x | 59* | -1 | -3 | 4
CCCCCCCCC[n+]1cccc2c3ccccc3ccc21 | 6 | 12 | x | 5.7* | -2 | -9
CCc1nc2c(OCC(=O)c3ccc(F)cc3)cccn2c1N(C)C(=O)C(C)C | 2 | x | 3 | 0 | 3 | -6
